Experiments:
Format in all cases: functional
DU-145 = assay: Antitumor activity against human DU145 cells; conditions: Homo sapiens, DU-145; read-out: Log LC50 (the source's name) (converted)
Summary of the method: (§1)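 Run by the NCI in its in vitro disease-oriented screen of about 60 human tumour cell lines. For each line it reports pGI50 (50% net growth inhibition), pTGI (total growth inhibition) and pLC50 (50% net cell death), each as –log molar concentration. Where an effect was not reached within the tested range, the highest tested concentration was used.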

[1] = Antitumor activity against human […] cells; summary of the method: as §1
SF-268 = assay: Antitumor activity against human SF268 cells; summary of the method: as §1
786-0 = assay: Antitumor activity against human 786-0 cells; summary of the method: as §1
MCF7 [2] = assay: Cell viability against human MCF7 cells at 10 uM
NCI/ADR-RES = assay: Antitumor activity against human NCI/ADR-RES cells; summary of the method: as §1
A549 = assay: Antitumor activity against human A549 cells; summary of the method: as §1
SK-MEL-2 = assay: Antitumor activity against human SKMEL2 cells; summary of the method: as §1
RXF 393 = assay: Antitumor activity against human RXF393 cells; summary of the method: as §1
HCC 2998 = assay: Antitumor activity against human HCC2998 cells; summary of the method: as §1
SN12C = assay: Antitumor activity against human SN12C cells; summary of the method: as §1
SK-OV-3 = assay: Antitumor activity against human SKOV3 cells; summary of the method: as §1
SK-MEL-28 = assay: Antitumor activity against human SKMEL28 cells; summary of the method: as §1
Malme-3M = assay: Antitumor activity against human MALME3M cells; summary of the method: as §1
NCI-H522 = assay: Antitumor activity against human NCI-H522 cells; summary of the method: as §1
IGROV-1 = assay: Antitumor activity against human IGROV1 cells; summary of the method: as §1
SF-539 = assay: Antitumor activity against human SF539 cells; summary of the method: as §1
CCRF-CEM = assay: Resistance index, Ratio of GI50 for human vinblastine-resistant CEM cells to GI50 for human CEM cells
A498 = assay: Antitumor activity against human A498 cells; summary of the method: as §1
MCF7 [3] = assay: Resistance index, Ratio of GI50 for human multidrug-resistant MCF7 cells to GI50 for human MCF7 cells
Summary of the method: (§2)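 Growth inhibition by MTT after 72 h incubation. Resistant sublines: LoVoDoxo and MCF-7 MDR were kept in 0.1 µg/mL doxorubicin; CEMVbl-100 was selected against vinblastine. GI50 given as mean ± SEM of three independent experiments. Resistance index is resistant-line GI50 over parental GI50.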

LOX IMVI = assay: Antitumor activity against human LOXIMVI cells; summary of the method: as §1
MDA-MB-435 = assay: Antitumor activity against human MDA-MB-435 cells; summary of the method: as §1
OVCAR-4 = assay: Antitumor activity against human OVCAR4 cells; summary of the method: as §1
[4] = Antitumor activity against human NCI-H322 cells; summary of the method: as §1
NCI-H460 = assay: Cell viability against human NCI-H460 cells at 10 uM
MCF7 [5] = assay: Antitumor activity against human MCF7 cells; summary of the method: as §1
PC-3 = assay: Antitumor activity against human PC3 cells; summary of the method: as §1
HCT-116 = assay: Antitumor activity against human HCT116 cells; summary of the method: as §1
CAKI-1 = assay: Antitumor activity against human CAKI1 cells; summary of the method: as §1
SK-MEL-5 = assay: Antitumor activity against human SKMEL5 cells; summary of the method: as §1
COLO 205 = assay: Antitumor activity against human COLO205 cells; summary of the method: as §1
RPMI-8226 = assay: Antitumor activity against human RPMI8226 cells; summary of the method: as §1
SNB-75 = assay: Antitumor activity against human SNB75 cells; conditions: Homo sapiens, SNB-75; summary of the method: as §1
SNB-19 = assay: Antitumor activity against human SNB19 cells; summary of the method: as §1
M14 = assay: Antitumor activity against human M14 cells; summary of the method: as §1
OVCAR-3 = assay: Antitumor activity against human OVCAR-3 cells; summary of the method: as §1
EKVX = assay: Antitumor activity against human EKVX cells; summary of the method: as §1
HCT-15 = assay: Antitumor activity against human HCT15 cells; summary of the method: as §1
HOP-92 = assay: Antitumor activity against human HOP92 cells; summary of the method: as §1
MCF7 [6] = assay: Growth inhibition of human MCF7 cells after 72 hrs by MTT assay; conditions: MCF7, 72 h; summary of the method: as §2
[7] = read-out: Log LC50 (the source's name) (converted)

SMILES: COc1ccc2c(c1)[nH]c(=O)c1c3ccccc3cn21
- CC50 (DU-145): 4270 nM
- GI50 [1]: 56.2 nM
- LC50 [1]: 3090 nM
- TGI ([1]; read-out: pTGI (converted)): 741 nM
- GI50 (SF-268): 74.1 nM
- CC50 (SF-268; [7]): 87100 nM
- TGI (SF-268; read-out: pTGI (converted)): 2950 nM
- GI50 (786-0): 41.7 nM
- CC50 (786-0; [7]): 4570 nM
- TGI (786-0; read-out: pTGI (converted)): 1860 nM
- Activity (MCF7 [2]): 0%
- GI50 (NCI/ADR-RES): 21.4 nM
- LC50 (NCI/ADR-RES): 10000 nM
- TGI (NCI/ADR-RES; read-out: pTGI (converted)): 57.5 nM
- GI50 (A549): 67.6 nM
- CC50 (A549; [7]): 6030 nM
- TGI (A549; read-out: pTGI (converted)): 1660 nM
- GI50 (SK-MEL-2): 158 nM
- LC50 (SK-MEL-2): 7760 nM
- TGI (SK-MEL-2; read-out: pTGI (converted)): 2510 nM
- GI50 (RXF 393): 20.4 nM
- CC50 (RXF 393; [7]): > 100000 nM
- TGI (RXF 393; read-out: pTGI (converted)): 3160 nM
- GI50 (HCC 2998): 18.2 nM
- LC50 (HCC 2998): 501 nM
- TGI (HCC 2998; read-out: pTGI (converted)): 49 nM
- GI50 (SN12C): 57.5 nM
- LC50 (SN12C): > 100000 nM
- TGI (SN12C; read-out: pTGI (converted)): 2090 nM
- GI50 (SK-OV-3): 38.9 nM
- LC50 (50% net cell kill) (SK-OV-3): 8510 nM
- TGI (SK-OV-3; read-out: pTGI (converted)): 1620 nM
- GI50 (SK-MEL-28): 52.5 nM
- CC50 (SK-MEL-28; [7]): 6610 nM
- TGI (SK-MEL-28; read-out: pTGI (converted)): 2510 nM
- GI50 (Malme-3M): 10 nM
- CC50 (Malme-3M; [7]): 8510 nM
- TGI (Malme-3M; read-out: pTGI (converted)): 3390 nM
- GI50 (NCI-H522): 60.3 nM
- CC50 (NCI-H522; [7]): 10000 nM
- TGI (NCI-H522; read-out: pTGI (converted)): 2290 nM
- GI50 (IGROV-1): 74.1 nM
- CC50 (IGROV-1; [7]): 8510 nM
- TGI (IGROV-1; read-out: pTGI (converted)): 2290 nM
- GI50 (SF-539): 22.9 nM
- LC50 (50% net cell kill) (SF-539): 2750 nM
- TGI (SF-539; read-out: pTGI (converted)): 70.8 nM
- RatioGI50 (CCRF-CEM): 1
- GI50 (A498): 22.4 nM
- CC50 (A498; [7]): > 100000 nM
- TGI (A498; read-out: pTGI (converted)): 1350 nM
- RatioGI50 (MCF7 [3]): 0.9
- GI50 (LOX IMVI): 70.8 nM
- LC50 (50% net cell kill) (LOX IMVI): 4470 nM
- TGI (LOX IMVI; read-out: pTGI (converted)): 1780 nM
- GI50 (MDA-MB-435): 4.07 nM
- LC50 (50% net cell death) (MDA-MB-435): > 100000 nM
- TGI (MDA-MB-435; read-out: pTGI (converted)): 20.9 nM
- GI50 (OVCAR-4): 91.2 nM
- LC50 (50% net cell kill) (OVCAR-4): > 100000 nM
- TGI (OVCAR-4; read-out: pTGI (converted)): 5130 nM
- GI50 [4]: 83.2 nM
- LC50 (50% net cell death) [4]: 7760 nM
- TGI ([4]; read-out: pTGI (converted)): 2570 nM
- Activity (NCI-H460): 0%
- GI50 (MCF7 [5]): 28.2 nM
- LC50 (50% net cell kill) (MCF7 [5]): 5500 nM
- TGI (MCF7 [5]; read-out: pTGI (converted)): 1450 nM
- GI50 (PC-3): 37.1 nM
- LC50 (50% net cell death) (PC-3): > 100000 nM
- TGI (PC-3; read-out: pTGI (converted)): 2570 nM
- GI50 (HCT-116): 39.8 nM
- LC50 (HCT-116): 4470 nM
- TGI (HCT-116; read-out: pTGI (converted)): 1320 nM
- GI50 (CAKI-1): 35.5 nM
- LC50 (CAKI-1): 5130 nM
- TGI (CAKI-1; read-out: pTGI (converted)): 2000 nM
- GI50 (SK-MEL-5): 28.2 nM
- LC50 (SK-MEL-5): 3470 nM
- TGI (SK-MEL-5; read-out: pTGI (converted)): 1170 nM
- GI50 (COLO 205): 40.7 nM
- LC50 (COLO 205): 5750 nM
- TGI (COLO 205; read-out: pTGI (converted)): 1150 nM
- GI50 (RPMI-8226): 36.3 nM
- CC50 (RPMI-8226; [7]): 6920 nM
- TGI (RPMI-8226; read-out: pTGI (converted)): 1410 nM
- GI50 (SNB-75): 27.5 nM
- LC50 (SNB-75): > 100000 nM
- TGI (SNB-75; read-out: pTGI (converted)): 83.2 nM
- GI50 (SNB-19): 38.9 nM
- CC50 (SNB-19; [7]): > 100000 nM
- TGI (SNB-19; read-out: pTGI (converted)): 4070 nM
- GI50 (M14): 10 nM
- CC50 (M14; [7]): 3630 nM
- TGI (M14; read-out: pTGI (converted)): 12900 nM
- GI50 (OVCAR-3): 22.4 nM
- LC50 (50% net cell death) (OVCAR-3): 2880 nM
- TGI (OVCAR-3; read-out: pTGI (converted)): 64.6 nM
- GI50 (EKVX): 91.2 nM
- LC50 (50% net cell kill) (EKVX): > 100000 nM
- TGI (EKVX; read-out: pTGI (converted)): 29500 nM
- GI50 (HCT-15): 26.3 nM
- CC50 (HCT-15; [7]): 4570 nM
- TGI (HCT-15; read-out: pTGI (converted)): 1150 nM
- GI50 (HOP-92): 1000 nM
- LC50 (HOP-92): 39800 nM
- TGI (HOP-92; read-out: pTGI (converted)): 15800 nM
- GI50 (MCF7 [6]): 170 nM

— ChEMBL document CHEMBL1144782, “Isoindolo[2,1-a]quinoxaline derivatives, novel potent antitumor agents with dual inhibition of tubulin polymerization and topoisomerase I” (2008)
